Measurements as given in ChEMBL document CHEMBL4706641, “Novel Carboline Fungal Histone Deacetylase (HDAC) Inhibitors for Combinational Treatment of Azole-Resistant Candidiasis” (J Med Chem, 2021).
≈ marks a conversion by molar mass, not a printed value. Calls of active or inactive are those of the source. The calls are words filed in the database; no cut-off is given here.

Tests used:
[1] = tested on: Candida albicans; test: Synergistic antifungal activity against Candida albicans 0304103 assessed as potentiation of fluconazole antifungal activity by measuring FICI incubated for 48 hrs in presence of fluconazole by checkerboard microdilution assay; format: functional
How it was run: (§1)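 Checkerboard broth microdilution per CLSI M27-A3 (modified), clinical Candida isolates. Exponential cells in RPMI 1640 (MOPS-buffered) at 10³ cells/mL; fluconazole 0.25–64 μg/mL crossed with test compound 2–64 μg/mL (final). 48 h at 35 °C; OD630 read with background subtracted. MIC80 = 80% growth inhibition; FICI ≤0.5 synergy, >4 antagonism.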

[2] = tested on: Candida albicans; test: Inhibition of HDAC in Candida albicans supernatants using Boc-Lys(Ac)-AMC substrate incubated for 18 hrs by fluorescence based assay
How it was run: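 Fungal whole-cell HDAC assay: C. albicans converted to protoplasts by snailase/mercaptoethanol (37 °C, 3 h), resuspended in PBS; compound 1–100 μM final, 35 °C 12 h, then Boc-Lys(Ac)-AMC 33 μM, 37 °C 6 h. Stopped with trypsin/Nonidet P-40 buffer, 37 °C 2 h; fluorescence Ex 360/Em 460 nm. Inhibition vs control after blank subtraction; three independent experiments.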

[3] = tested on: Candida albicans; test: Synergistic antifungal activity against Candida albicans 10061 assessed as fluconazole MIC incubated for 48 hrs in presence of fluconazole by microdilution assay (reference value: fluconazole alone MIC = >[…] ug/ml); format: functional
[4] = tested on: Candida albicans; test: microbe, parasite or virus in culture; format: functional, 0304103; settings: Candida albicans, 0304103; time 48 hrs; read-out: MIC80
[5] = tested on: Candida albicans; test: Antifungal activity against Candida albicans 0304103 infected in ICR mouse model of candidiasis assessed as reduction in kidney fungal burden at 10 mg/kg, ip dosed 24 hrs post infection and measured after 5 days; format: functional, organism-based; settings: time 5.0 day
[6] = tested on: Candida albicans; test: Synergistic antifungal activity against Candida albicans 9884 incubated for 48 hrs in presence of fluconazole by microdilution assay; format: functional; how it was run: as §1
[7] = tested on: Candida albicans; test: Antifungal activity against Candida albicans 0304103 infected in ICR mouse model of candidiasis assessed as reduction in morphological changes of budded-to-hyphal transition at 10 mg/kg, ip dosed 24 hrs post infection and measured after 5 days by H and E staining based microscopical analysis; format: functional, organism-based; settings: time 5.0 day
How it was run: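 Two ICR mice per group, infected and treated as in the kidney burden model (IV 5 × 10⁵ C. albicans 0304103; IP compound 10 mg/kg, fluconazole 1 mg/kg, or combination, 5 days). Kidneys fixed in 4% paraformaldehyde, paraffin-embedded, 4 μm sections, H&E stained, examined at 40× and 200×.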

[8] = tested on: Pichia kudriavzevii; test: Synergistic antifungal activity against Candida krusei 10153 incubated for 48 hrs in presence of fluconazole by microdilution assay; format: functional; how it was run: as §1
[9] = Toxicity in HUVEC in presence of fluconazole; format: cell-based; settings: human, HUVEC cells
[10] = tested on: Candida albicans; test: Inhibition of biofilm formation in Candida albicans 0304103 at 0.12 to 64 ug/ml incubated for 24 hrs by XTT reduction assay; format: functional, organism-based; settings: dose 0.12-64 µg/ml
How it was run: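 C. albicans 0304103 at 1.0 × 10⁶ CFU/mL in RPMI 1640 allowed to adhere 90 min at 37 °C, washed with PBS, then fresh medium with fluconazole 2–32 μg/mL and/or compound 0.12–64 μg/mL added; 24 h at 37 °C. Biofilm metabolic activity by XTT reduction, OD490. Three independent experiments.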

[11] = tested on: Pichia kudriavzevii; test: Synergistic antifungal activity against Candida krusei 10153 assessed as fluconazole MIC incubated for 48 hrs in presence of fluconazole by microdilution assay (reference value: fluconazole alone MIC = […] ug/ml); format: functional
[12] = tested on: Candida albicans; test: Inhibition of pre-formed biofilms in Candida albicans 0304103 at 64 ug/ml incubated for 24 hrs in presence of fluconazole by XTT reduction assay; format: functional; settings: dose 64.0 µg/ml
How it was run: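 Mature biofilms grown 24 h at 37 °C from C. albicans 0304103 (1.0 × 10⁶ CFU/mL in RPMI 1640), then treated with drugs alone or combined as in the formation assay; viability by XTT reduction at OD490. Three independent experiments; t-test versus control.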

[13] = tested on: Candida albicans; test: Antifungal activity against Candida albicans 0304103 at 32 ug/ml incubated for 48 hrs by microdilution assay; format: functional, organism-based; settings: dose 32.0 µg/ml
[14] = tested on: Candida albicans; test: Antifungal activity against Candida albicans 0304103 incubated for 48 hrs by microdilution assay; format: functional; settings: Candida albicans, 0304103, read-out: MIC80; how it was run: as §1
[15] = tested on: Candida albicans; test: Synergistic antifungal activity against Candida albicans 9884 assessed as fluconazole MIC incubated for 48 hrs in presence of fluconazole by microdilution assay (reference value: fluconazole alone MIC = >[…] ug/ml); format: functional
[16] = tested on: Candida albicans; test: Synergistic antifungal activity against Candida albicans 4108 incubated for 48 hrs in presence of fluconazole by microdilution assay; format: functional; how it was run: as §1
[17] = tested on: Candida albicans; test: Up-regulation of CDR2 mRNA expression in Candida albicans 0304103 at 32 ug/ml incubated for 24 hrs by RT-PCR analysis; format: functional; settings: dose 32.0 µg/ml
How it was run: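 C. albicans 0304103 (initial 1 × 10⁶ cells/mL) treated with DMSO, fluconazole 32 μg/mL, compound 32 μg/mL, or both in YEPD medium, 35 °C for 24 h. Total RNA extracted, reverse transcribed, real-time PCR for 40 cycles; fold change by 2^−ΔΔCt with ACT1 as internal control.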

[18] = tested on: Candida albicans; test: Synergistic antifungal activity against azole-resistant Candida albicans assessed as potentiation of VRC antifungal activity by measuring VRC incubated for 48 hrs in presence of fluconazole by checkerboard microdilution assay; format: functional
[19] = tested on: Pichia kudriavzevii; test: Synergistic antifungal activity against Candida krusei 10153 assessed as potentiation of fluconazole antifungal activity by measuring FICI incubated for 48 hrs in presence of fluconazole by checkerboard microdilution assay; format: functional
How it was run: (§2)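 Checkerboard broth microdilution per CLSI M27-A3 (modified), clinical Candida isolates. 48 h at 35 °C; OD630 read with background subtracted. MIC80 = 80% growth inhibition; FICI ≤0.5 synergy, >4 antagonism.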

[20] = tested on: Candida albicans; test: Synergistic antifungal activity against Candida albicans 10061 assessed as potentiation of fluconazole antifungal activity by measuring FICI incubated for 48 hrs in presence of fluconazole by checkerboard microdilution assay; format: functional; how it was run: as §2
[21] = tested on: Candida albicans; test: Up-regulation of MDR1 mRNA expression in Candida albicans 0304103 at 32 ug/ml incubated for 24 hrs by RT-PCR analysis; format: functional; settings: dose 32.0 µg/ml
How it was run: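 Cells from a 1 × 10⁶ cells/mL starting suspension were split into DMSO control, FLC 32 μg/mL, test compound 32 μg/mL and combination (32 + 32 μg/mL) groups, then incubated 24 h at 35 °C in YEPD. Total RNA was extracted and reverse-transcribed. Real-time PCR ran 40 cycles (95 °C 5 s, 60 °C 34 s). Fold change was calculated by 2^−ΔΔCt against ACT1.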

[22] = target: Histone deacetylase 1 (Homo sapiens, UniProt Q13547); test: Inhibition of human HDAC1 pre-incubated for 5 mins before substrate addition and measured after 30 mins by fluorescence based assay
Histone deacetylase 1, sequence (Q13547 whole entry): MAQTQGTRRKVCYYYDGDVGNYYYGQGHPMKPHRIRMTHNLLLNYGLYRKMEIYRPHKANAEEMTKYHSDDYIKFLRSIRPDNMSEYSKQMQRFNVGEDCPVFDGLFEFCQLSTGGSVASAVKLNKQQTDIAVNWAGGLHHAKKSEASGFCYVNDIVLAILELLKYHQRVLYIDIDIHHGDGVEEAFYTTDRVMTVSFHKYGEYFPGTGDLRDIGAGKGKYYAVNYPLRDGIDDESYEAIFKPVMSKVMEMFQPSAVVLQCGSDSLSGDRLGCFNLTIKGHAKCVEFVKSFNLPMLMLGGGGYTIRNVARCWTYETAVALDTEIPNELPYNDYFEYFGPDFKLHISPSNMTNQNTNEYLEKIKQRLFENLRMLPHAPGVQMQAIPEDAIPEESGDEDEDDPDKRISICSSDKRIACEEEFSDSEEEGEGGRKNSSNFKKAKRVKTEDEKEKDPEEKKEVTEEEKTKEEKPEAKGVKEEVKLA

SMILES: O=C(Cc1ccc(OCCCn2c3c(c4cccc(Cl)c42)CCNC3)cc1)NO
- fractional inhibitory concentration index (FICI) [1]: 0.035
- inhibition [2]: Active
- MIC80 [3]: 2 µg/mL
- MIC80 [4]: 0.25 µg/mL (≈ 0.604 µM)
- Activity [5]: inactive
- MIC80 [6]: 2 µg/mL
- Activity [7]: inactive
- MIC80 [8]: 8 µg/mL
- IC50 [9]: 12.2 µM
- inhibition [10]: inactive
- MIC80 [11]: 8 µg/mL
- inhibition [12]: Active
- Activity [13]: inactive
- MIC80 [14]: > 64 µg/mL
- MIC80 [15]: 0.5 µg/mL
- MIC80 [16]: 2 µg/mL
- Activity [17]: Active
- fractional inhibitory concentration index (FICI) [18]: 0.035
- fractional inhibitory concentration index (FICI) [19]: 0.25
- fractional inhibitory concentration index (FICI) [20]: 0.062
- Activity [21]: Active
- IC50 [22]: 2.23 µM
